From publication PMC3690436 (Journal of nuclear medicine : official publication, Society …, 2009)

What was measured:
P-gp [1] = target: T1, P-gp (Homo sapiens, UniProt P08183); conditions: cited from earlier work
P-gp [2] = conditions: non-human primates, infusion of 20 mg/kg/2 hr; cited from earlier work
[3] = target: P-gp at the human blood-brain barrier (Homo sapiens, UniProt P08183)
[4] = humans; ref Ulrich Elben, written communication, 2008; cited from earlier work
[5] = cited from earlier work
[6] = Tolerability of tariquidar in healthy volunteers; assay type: in vivo, human; conditions: 2 mg/kg BW i.v., 5 healthy male subjects
[7] = Tariquidar concentration in venous plasma by LC/MS; assay type: in vivo, human
P-gp [8] = conditions: rats, cited from earlier work
MRP1 = conditions: cited from earlier work
P-gp [9] = conditions: in vitro; cited from earlier work
[10] = Arterial blood and metabolite analysis of; assay type: in vivo, human; conditions: 2 mg/kg i.v.
P-gp [11] = target: T1, P-gp; test: Rhodamine-123 efflux assay in peripheral white blood cells; assay type: cell-based
Method in brief: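 Fresh whole blood (18 mL) was drawn from each of the 5 volunteers before dosing. Isolated white blood cells were incubated at 37°C with Rh-123 (0.2 μg/mL) and 10 dilutions of test compound in DMSO (final 0.01 nM–1 μM), in duplicate. Rh-123 accumulation (mean fluorescence per cell) was read by FACS. EC50 came from hyperbolic dose-response fits, given as mean±SD over the 5 donors.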

T1 sequence (P08183 whole entry, the tested form may be a part): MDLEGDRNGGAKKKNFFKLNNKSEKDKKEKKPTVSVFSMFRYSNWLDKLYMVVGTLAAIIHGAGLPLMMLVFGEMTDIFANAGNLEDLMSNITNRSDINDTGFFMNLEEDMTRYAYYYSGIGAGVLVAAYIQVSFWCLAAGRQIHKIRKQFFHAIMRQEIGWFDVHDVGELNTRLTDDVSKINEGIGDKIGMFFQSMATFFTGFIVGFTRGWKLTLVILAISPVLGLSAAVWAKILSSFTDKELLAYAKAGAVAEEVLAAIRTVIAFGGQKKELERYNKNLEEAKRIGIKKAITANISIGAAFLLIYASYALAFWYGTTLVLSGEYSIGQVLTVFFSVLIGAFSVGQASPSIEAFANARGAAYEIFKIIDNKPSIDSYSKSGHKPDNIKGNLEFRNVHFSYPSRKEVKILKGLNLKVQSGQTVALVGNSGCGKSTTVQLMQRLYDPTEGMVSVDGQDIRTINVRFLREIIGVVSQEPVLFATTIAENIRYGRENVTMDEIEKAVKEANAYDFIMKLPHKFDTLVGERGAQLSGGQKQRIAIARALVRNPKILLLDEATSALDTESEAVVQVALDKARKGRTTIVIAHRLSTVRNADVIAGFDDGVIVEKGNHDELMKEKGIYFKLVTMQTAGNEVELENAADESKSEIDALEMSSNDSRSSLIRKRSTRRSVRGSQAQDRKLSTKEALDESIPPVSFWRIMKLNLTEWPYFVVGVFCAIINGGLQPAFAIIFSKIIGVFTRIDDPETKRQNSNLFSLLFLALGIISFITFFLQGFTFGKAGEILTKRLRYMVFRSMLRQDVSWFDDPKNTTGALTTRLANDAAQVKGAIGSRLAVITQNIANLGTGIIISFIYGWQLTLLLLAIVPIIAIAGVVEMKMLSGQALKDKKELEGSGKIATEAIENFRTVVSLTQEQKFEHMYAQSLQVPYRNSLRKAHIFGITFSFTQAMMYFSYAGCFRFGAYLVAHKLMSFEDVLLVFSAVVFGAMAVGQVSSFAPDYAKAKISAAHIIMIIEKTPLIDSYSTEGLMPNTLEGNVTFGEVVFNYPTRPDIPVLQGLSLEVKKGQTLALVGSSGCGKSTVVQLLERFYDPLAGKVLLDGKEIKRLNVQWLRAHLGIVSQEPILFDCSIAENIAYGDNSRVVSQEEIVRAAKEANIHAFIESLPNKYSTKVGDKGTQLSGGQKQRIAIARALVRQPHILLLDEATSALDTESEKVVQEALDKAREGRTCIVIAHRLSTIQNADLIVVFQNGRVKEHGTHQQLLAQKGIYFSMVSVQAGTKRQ
Chain of P-gp at the human blood-brain barrier (P08183 whole entry): as the sequence (P08183 whole entry, the tested form may be a part) above

C=C[C@H]1C[N@@]2CC[C@H]1C[C@@H]2[C@@H](O)c1ccnc2ccc(OC)cc12 [quinidine]
CNS pharmacologic effect of loperamide when inhibitor co-administered (P-gp [1]; 8 healthy volunteers): caused respiratory depression

C/C=C/C[C@@H](C)C(=O)[C@H]1C(=O)N[C@@H](C(C)C)C(=O)N(C)CC(=O)N(C)[C@@H](CC(C)C)C(=O)N[C@@H](C(C)C)C(=O)N(C)[C@@H](CC(C)C)C(=O)N[C@@H](C)C(=O)N[C@H](C)C(=O)N(C)[C@@H](CC(C)C)C(=O)N(C)[C@@H](CC(C)C)C(=O)N(C)[C@@H](C(C)C)C(=O)N1C [valspodar]
Increase of brain uptake of racemic 11C-verapamil (P-gp [2]): 4.61 fold

COc1cc2c(cc1OC)CN(CCc1ccc(NC(=O)c3cc(OC)c(OC)cc3NC(=O)c3cnc4ccccc4c3)cc1)CC2 [tariquidar, Tariquidar]
Maximum increase of brain radioactivity versus baseline (t=40 min) ([3]; scan 1, at 5 min after end of tariquidar infusion (t=75 min), 2 mg/kg i.v.): +74% | Increase of brain radioactivity versus baseline (t=40 min) ([3]; scan 1, at 35 min after end of tariquidar infusion (t=115 min), on average): +10% | Binding to plasma proteins [4]: 99.5% | Tariquidar-related material in plasma existing as unchanged parent compound ([5]; monkey plasma): > 95% | Elimination half-life ([5]; monkey): 5 h | Mild adverse events possibly related to study medication [6]: mild hypotension, headache and nausea, each in one patient and dizziness in 2 patients | Tolerability [6]: well tolerated without occurrence of severe or serious adverse events | Plasma concentration of tariquidar during the second PET scan ([7]; 200-240 min after start of infusion, 2 mg/kg i.v., mean±SD): 490 ± 166 ng/mL | Plasma concentration relative to EC50 for inhibition of Rh-123 efflux ([7]; at 24 h after tariquidar infusion): 424 fold | Concentration of unbound tariquidar in plasma ([7]; at the time of the second scan, corrected for 99.5% protein binding): 2.45 ± 0.83 ng/mL | Plasma concentration relative to EC50 for inhibition of Rh-123 efflux ([7]; during second PET scan): 980 fold | concentration at 24 h ([7]; male, human, plasma, intravenous, 2 mg/kg): 212 ± 24 ng/mL | Plasma tariquidar concentration at the time of the PET scan (P-gp [8]; 15 mg/kg): about 1,400 ng/mL | Increase of (R)-11C-verapamil DVs (P-gp [8]; plasma tariquidar levels about 500 ng/mL): 3-4 fold | Increase of the (R)-11C-verapamil DV (P-gp [8]; tariquidar 15 mg/kg): 12 fold | Inhibition of MRP1 (MRP1): does not inhibit | Duration of P-gp inhibitory effect after removal from the incubation medium (P-gp [9]): up to 22 h | CNS activity of loperamide (reduction in pupil diameter) after inhibitor (P-gp [1]; humans, tariquidar 2 mg/kg BW): not affected | Influence of tariquidar on the metabolism of (R)-11C-verapamil [10]: did not have significant influence | EC50 (P-gp [11]): 773 pM
